Values after ≈ are worked out from the molar mass of the structure shown. Active and inactive are the calls of the source. The calls are words filed in the database; no cut-off is given here.
Legend:
[1] = Clearance in Sprague-Dawley rat blood at 1 mg/kg, iv administered as bolus dose by UPLC-MS/MS analysis; assay type: ADME, organism-based
Outline: (§1)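 Male Sprague Dawley rats (n=3/route) received an iv bolus solution at 1 mg free base/kg (5 mL/kg; 5% DMSO in saline). Blood sampled from 5 min to 30 or 48 h post-dose, mixed with two volumes water, frozen, then analysed by UPLC-MS/MS. Parameters derived from the blood concentration-time curve.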

[2] = Intrinsic clearance in Sprague-Dawley rat liver microsomes at 0.5 uM in presence of NADPH incubated upto 30 mins by UPLC-MS/MS analysis; assay type: ADME, Microsome; details: 0.5 h
Outline: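 Compound at 0.5 μM incubated with female CD1 mouse, male Sprague-Dawley rat or pooled human liver microsomes (0.5 mg/mL, 50 mM potassium phosphate, pH 7.4). Reaction started with excess NADPH. Samples taken at 0-30 min, quenched in acetonitrile, analysed by UPLC-MS/MS. Verapamil used as control, single time course.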

[3] = test system: Plasmodium falciparum; assay: Antiplasmodial activity against drug resistant Plasmodium falciparum 7G8 by [3H]hypoxanthine incorporation assay; assay type: functional, organism-based
Outline: (§2)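 Strains (K1, W2, 7G8, TM90C2A, D6, V1/S resistant; NF54 sensitive) cultured by the Trager and Jensen method; EC50 determined in vitro from [3H]hypoxanthine incorporation.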

[4] = test system: Plasmodium berghei; assay: Antiplasmodial activity against Plasmodium berghei ANKA infected in NMRI mouse assessed as survival days at 3 mg/kg, po QD for 4 days; assay type: functional; details: time 4 day
[5] = test system: Plasmodium falciparum; assay: Antiplasmodial activity against drug resistant Plasmodium falciparum […] [3H]hypoxanthine incorporation assay; assay type: functional, organism-based; outline: as §2
[6] = Permeability of the compound at 10 uM incubated for 5 hrs by UPLC-MS/MS analysis based PAMPA method; assay type: ADME; details: read-out: permeability
Outline: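 PAMPA run on a lipid-oil-lipid tri-layer filter at pH 7.4. Compound at 10 μM in PBS (DMSO ≤5%) in donor wells, PBS in acceptor wells, kept 5 h at room temperature. Both compartments quantified by UPLC-MS/MS. Data accepted only when recovery exceeded 70%.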

[7] = AUC in NMRI mouse at 3 mg/kg, po administered as gavage by UPLC-MS/MS analysis; assay type: ADME, organism-based; parameters: dose 3 mg/kg; details: in vivo
[8] = Kinetic aqueous solubility of the compound by laser nephelometry; assay type: physicochemical; details: read-out: Kinetic_solubility
Outline: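 Kinetic solubility measured by laser nephelometry. DMSO serial dilutions diluted into water to give final 100–5 μg/mL at 1.0% DMSO. Read immediately, in triplicate aliquots.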

[9] = test system: Plasmodium berghei; assay: Antiplasmodial activity against Plasmodium berghei ANKA infected in NMRI mouse assessed as cure rate at 30 mg/kg, po QD for 4 days; assay type: functional, organism-based; details: time 4.0 day
Outline: (§3)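 Female NMRI mice (n=3 per group, randomized, not blinded) infected with GFP-transfected P. berghei ANKA. Oral dosing once daily for 4 days in 10% DMSO/40% PEG400/50% water or HPMC suspension vehicle. Parasitaemia measured by flow cytometry on blood collected 96 h after infection. Mice watched for toxicity over 4 h post-dose each day.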

[10] = Blood clearance in NMRI mouse at 1 mg/kg, iv administered as bolus dose by UPLC-MS/MS analysis; assay type: ADME, organism-based
[11] = Volume of distribution at steady state in Sprague-Dawley rat at 1 mg/kg, iv administered as bolus dose by UPLC-MS/MS analysis; assay type: ADME, organism-based; details: in vivo, 1 mg/kg; outline: as §1
[12] = test system: Plasmodium berghei; assay: Antiplasmodial activity against Plasmodium berghei ANKA infected in NMRI mouse assessed as reduction in parasitemia at 10 mg/kg, po QD for 4 days; assay type: functional; parameters: scale not given: the % may be the effect or the level left; details: time 4 day; outline: as §3
[13] = test system: Plasmodium berghei; assay: Antiplasmodial activity against GFP-transfected Plasmodium berghei ANKA infected in NMRI mouse assessed as reduction in parasitemia by measuring effective dose administered once daily oral dose for 4 days; assay type: functional; details: 96 h, time 4 day; outline: as §3
[14] = Tmax in NMRI mouse at 3 mg/kg, po administered as gavage by UPLC-MS/MS analysis; assay type: ADME, organism-based; details: in vivo
[15] = Half-life in Sprague-Dawley rat at 1 mg/kg, iv administered as bolus dose by UPLC-MS/MS analysis; assay type: ADME, organism-based; details: in vivo, 1 mg/kg; outline: as §1
[16] = test system: Plasmodium berghei; assay: Antiplasmodial activity against Plasmodium berghei ANKA infected in NMRI mouse assessed as reduction in parasitemia at 1 mg/kg, po QD for 4 days; assay type: functional; parameters: scale not given: the % may be the effect or the level left; details: time 4 day; outline: as §3
[17] = Oral bioavailability in NMRI mouse at 10 mg/kg administered via gavage by UPLC-MS/MS analysis; assay type: ADME, organism-based; details: in vivo
Outline: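 Female NMRI mice (n=3) dosed by oral gavage as a solution at 10 mg free base/kg (10 mL/kg; vehicle 5 or 10% DMSO, 40% PEG400). Blood levels measured by UPLC-MS/MS. Parameters derived from the blood concentration-time curve.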

In the case of `O=C(NCCN1CCCC1)c1cc(-c2ccc(CN3CCOCC3)cc2)nc2ccc(F)cc12` [CABAMIQUINE], the clearance [1] is reported as 18 mL/min/kg, the CLH [2] is reported as “<= 0.8 ml/min/g” and the EC50 [3] is reported as 0.4 nM. The Survival [4] was 25 days, the EC50 [5] was 0.3 nM and the Papp at 5 h, 10 µM [6] was 7.3 ×10⁻⁶ cm/s. The AUC [7] was 2990 ng·h/mL, the solubility kinetic [8] was 216 µM (≈ 99.9 µg/mL) and the Activity [9] was “Active”. It also gave a clearance [10] of 12 mL/min/kg, a Vdss [11] of 15 L/kg and an Activity [12] of 99.9%. It also gave an ED90 [13] of 0.1 mg/kg, a Tmax [14] of 1 h and a t1/2 [15] of 10 h. It also gave an Activity [16] of 99.9% and a bioavailability [17] of 74%.

From ChEMBL document CHEMBL4680079, “Discovery of a Quinoline-4-carboxamide Derivative with a Novel Mechanism of Action, Multistage Antimalarial Activity, and Potent in Vivo Efficacy” (J Med Chem, 2016)
